Data as given in ChEMBL document CHEMBL2311335, “Increased hydrophobicity and estrogenic activity of simple phenols with silicon and germanium-containing substituents” (J Med Chem, 2013).
Active and inactive are the calls of the source. The rule behind the calls is not given here.

Assays:
MCF7 [1] = assay: Estrogenic activity in human MCF7 cells assessed as cell proliferation after 7 days by WST-8 assay; format: functional, cell-based
Outline: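 Cells were seeded at 1.2 × 10³ per well in the same medium. Proliferation was read by WST-8 (2 h, absorbance at 450 nm). Viable cell number was plotted against log concentration and EC₅₀ taken from a sigmoidal fit.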

[2] = Dissociation constant, pKa of the compound
[3] = Octanol-water partition coefficient, log P of the compound by HPLC analysis
MCF7 [4] = assay: Estrogenic activity in human MCF7 cells assessed as cell proliferation at 10^-12 M to 10^-6 M after 7 days by WST-8 assay relative to estradiol; format: functional
[5] = biological target: T1, Estrogen receptor (Homo sapiens) (UniProt P03372); assay: Displacement of [3H]estradiol from human recombinant ER at 10^-8 to 10^-7 M after 14 to 18 hrs by scintillation counting analysis; conditions: in the assay text read “10^-8 to 10^-4 M” for “10^-8 to 10^-7 M”
T1 sequence (whole entry): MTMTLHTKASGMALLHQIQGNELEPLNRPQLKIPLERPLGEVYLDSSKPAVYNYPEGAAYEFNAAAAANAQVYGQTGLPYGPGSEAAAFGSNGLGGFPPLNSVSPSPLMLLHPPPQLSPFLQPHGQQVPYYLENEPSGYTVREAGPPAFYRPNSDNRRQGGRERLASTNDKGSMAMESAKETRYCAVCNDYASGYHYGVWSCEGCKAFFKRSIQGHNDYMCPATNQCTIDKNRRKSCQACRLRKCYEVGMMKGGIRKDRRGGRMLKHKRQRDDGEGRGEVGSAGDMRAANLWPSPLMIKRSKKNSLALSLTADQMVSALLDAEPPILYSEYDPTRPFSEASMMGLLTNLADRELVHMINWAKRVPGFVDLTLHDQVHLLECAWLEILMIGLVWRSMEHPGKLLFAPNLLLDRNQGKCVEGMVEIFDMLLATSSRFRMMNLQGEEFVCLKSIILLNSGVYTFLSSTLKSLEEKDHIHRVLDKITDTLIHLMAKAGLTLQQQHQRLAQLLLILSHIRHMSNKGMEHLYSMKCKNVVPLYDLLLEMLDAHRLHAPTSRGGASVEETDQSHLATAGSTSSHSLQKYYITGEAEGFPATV
Outline: (§1)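 Recombinant human ER was diluted in binding buffer (50 mM Tris pH 7.5, 10% glycerol, 0.1 mM BHA, 10 mM mercaptoethanol, 0.5% yeast extract) to 2–4 nM. It was incubated refrigerated for 14–18 h with 10⁻⁸ M [³H]estradiol final and 10⁻⁴–10⁻⁸ M competitor in DMSO. Bound ligand was captured on hydroxylapatite for 15 min at 0 °C, washed three times with Tris pH 7.3, and counted by scintillation. Run in duplicate.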

[6] = biological target: T1, Estrogen receptor (Homo sapiens); assay: (§2) Agonist activity at ER in human T47D-Kbluc cells at 10^-14 to 10^-7 M after 24 hrs by luciferase reporter gene assay; format: cell-based
Outline: (§3)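 After 24 h at 37 °C, compounds were added at 10⁻¹⁴ to 10⁻⁷ M final in 0.1% DMSO final. After a further 24 h, Steady-Glo was added and luminescence read after 5 min.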

[7] = biological target: Estrogen receptor (Homo sapiens) (UniProt P03372); assay: (§4) Displacement of [3H]estradiol from human recombinant ER after 14 to 18 hrs by scintillation counting analysis; outline: as §1
[8] = biological target: Estrogen receptor (Homo sapiens) (UniProt P03372); assay: as §2; format: cell-based; outline: as §3; remark: listed apart in the source
[9] = biological target: T1, Estrogen receptor (Homo sapiens); assay: as §4; outline: as §1; remark: listed apart in the source

Molecule	EC50 (MCF7 [1]; Homo sapiens, MCF7, 168 h) [nM]	logP [3]	further results
CCC(CC)(CC)c1ccc(O)cc1	23	5.03	inhibition [5]: Active; Activity [6]: Active
4-Triethylgermylphenol [listing 1 of 2 here]	–	–	inhibition [7]: Dose-dependent effect; Activity [8]: Active
4-Triphenylgermylphenol [listing 1 of 2 here]	–	–	Emax (MCF7 [4]): 47%
CC(C)(C)c1ccc(O)cc1	870	–	–
CCC(C)(C)c1ccc(O)cc1	190	4.04	–
CC(C)(c1ccccc1)c1ccc(O)cc1	38	4.31	–
4-Triethylgermylphenol [listing 2 of 2 here]	–	5.71	EC50 (MCF7 [1]; mcf7): 2.1 nM

Further lines, with some results ahead:

EC50 (MCF7 [1]; Homo sapiens, MCF7, 168 h) [nM]	logP [3]	Molecule	further results
63	4.12	C[Si](C)(C)c1ccc(O)cc1	pKa [2]: 10.1
41	4.64	CC[Si](C)(C)c1ccc(O)cc1	–
–	6.25	Oc1ccc(C(c2ccccc2)(c2ccccc2)c2ccccc2)cc1	Emax (MCF7 [4]; MCF7, 168 h): 16%
16	4.91	C[Si](C)(c1ccccc1)c1ccc(O)cc1	–
3.4	5.69	CC[Si](CC)(CC)c1ccc(O)cc1	inhibition [9]: Dose-dependent effect; Activity [6]: Active
–	6.83	Oc1ccc([Si](c2ccccc2)(c2ccccc2)c2ccccc2)cc1	Emax (MCF7 [4]; MCF7, 168 h): 29%
–	4.11	4-Trimethylgermylphenol	EC50 (MCF7 [1]; mcf7): 100 nM; pKa [2]: 10.2
–	6.97	4-Triphenylgermylphenol [listing 2 of 2 here]	–
